biological target: Cyclin-dependent kinase 5/CDK5 activator 1 (Homo sapiens, UniProt Q00535); test: Inhibition of human recombinant CDK5/p25 using [gamma 33P]ATP after 30 mins by scintillation counting; assay type: protein-complex assay
In short: (§1)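 Native starfish M-phase oocyte CDK1/cyclin B, or recombinant human CDK5/p25, in buffer A pH 7.5 with heparin and BSA. Stopped on P81 paper, washed in 1% phosphoric acid, counted by scintillation. Blank subtracted; % of maximal activity; DMSO dilution controls.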

Chain of Cyclin-dependent kinase 5/CDK5 activator 1 (Q00535 whole entry): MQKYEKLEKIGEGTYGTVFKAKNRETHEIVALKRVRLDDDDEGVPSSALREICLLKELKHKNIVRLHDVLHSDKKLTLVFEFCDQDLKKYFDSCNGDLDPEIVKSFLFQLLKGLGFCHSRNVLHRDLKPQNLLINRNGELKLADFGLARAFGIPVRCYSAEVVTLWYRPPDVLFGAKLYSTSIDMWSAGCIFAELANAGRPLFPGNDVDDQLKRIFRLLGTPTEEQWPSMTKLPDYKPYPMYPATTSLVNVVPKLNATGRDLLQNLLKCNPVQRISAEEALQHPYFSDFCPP
Chain of Cyclin-dependent kinase 5/CDK5 activator 1 (Q15078 whole entry, further chain): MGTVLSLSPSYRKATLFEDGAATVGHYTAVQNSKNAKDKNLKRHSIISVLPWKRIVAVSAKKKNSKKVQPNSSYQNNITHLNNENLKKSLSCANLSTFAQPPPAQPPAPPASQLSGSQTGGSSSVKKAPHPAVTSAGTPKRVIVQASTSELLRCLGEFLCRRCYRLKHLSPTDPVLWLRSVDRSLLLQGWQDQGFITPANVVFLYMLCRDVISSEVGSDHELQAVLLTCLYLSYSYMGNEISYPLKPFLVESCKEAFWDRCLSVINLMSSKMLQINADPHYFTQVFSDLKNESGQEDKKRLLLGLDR

SMILES | IC50
CN1CCCC1c1c(O)cc(O)c2c(=O)cc(-c3ccccc3)oc12 (racemic) | 90 nM
CN1CCCC[C@@H]1c1c(O)cc(O)c2c(=O)cc(-c3ccccc3)oc12 | 950 nM
CCCCCC(NC)c1c(O)cc(O)c2c(=O)cc(-c3ccccc3)oc12 (racemic) | 520 nM
CCCCC[C@H](NC)c1c(O)cc(O)c2c(=O)cc(-c3ccccc3)oc12 | 2100 nM
O=c1cc(-c2ccccc2)oc2c(C3CCCCN3)c(O)cc(O)c12 (racemic) | 5500 nM
O=c1cc(-c2ccccc2)oc2c(C3CCCN3)c(O)cc(O)c12 (racemic) | 1100 nM
COc1cc(O)c(C2CCCCN2C)c2oc(-c3ccccc3)cc(=O)c12 (stereo unspecified) [BUCHENAVIANINE] | > 10000 nM

Other lines, results leading:

IC50 | SMILES
40 nM | CN1CCC[C@H]1c1c(O)cc(O)c2c(=O)cc(-c3ccccc3)oc12
50 nM | CN1CCCC[C@H]1c1c(O)cc(O)c2c(=O)cc(-c3ccccc3)oc12
1700 nM | CN1CCCCC1c1c(O)cc(O)c2c(=O)cc(-c3ccccc3)oc12 (racemic)
> 10000 nM | COc1cc(O)c(C2CCCCN2)c2oc(-c3ccccc3)cc(=O)c12 (stereo unspecified)
570 nM | CN1CCC[C@@H]1c1c(O)cc(O)c2c(=O)cc(-c3ccccc3)oc12
270 nM | CCCCC[C@@H](NC)c1c(O)cc(O)c2c(=O)cc(-c3ccccc3)oc12

biological target: Glycogen synthase kinase-3 (Sus scrofa, UniProt B2LUN4+I6LNT8); test: Inhibition of porcine brain GSK3alpha/beta using GS1 as substrate
In short: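 Native GSK-3α/β purified from porcine brain, assayed as for CDK1. Buffer A pH 7.5 with heparin and BSA, 30 °C, 15 μM [γ-33P]ATP, phosphorylated GS-1 peptide as substrate. Read by P81 paper capture and scintillation counting. Activity as % of uninhibited control after blank subtraction.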

SMILES | IC50
CN1CCCC1c1c(O)cc(O)c2c(=O)cc(-c3ccccc3)oc12 (racemic) | 1300 nM
CN1CCCC[C@@H]1c1c(O)cc(O)c2c(=O)cc(-c3ccccc3)oc12 | >= 10 uM
CCCCCC(NC)c1c(O)cc(O)c2c(=O)cc(-c3ccccc3)oc12 (racemic) | 5200 nM
CCCCC[C@H](NC)c1c(O)cc(O)c2c(=O)cc(-c3ccccc3)oc12 | > 10000 nM
O=c1cc(-c2ccccc2)oc2c(C3CCCCN3)c(O)cc(O)c12 (racemic) | > 10000 nM
O=c1cc(-c2ccccc2)oc2c(C3CCCN3)c(O)cc(O)c12 (racemic) | > 10000 nM
COc1cc(O)c(C2CCCCN2C)c2oc(-c3ccccc3)cc(=O)c12 (stereo unspecified) [BUCHENAVIANINE] | > 10000 nM

Second part, the compound after the results:

IC50 | SMILES
720 nM | CN1CCC[C@H]1c1c(O)cc(O)c2c(=O)cc(-c3ccccc3)oc12
1600 nM | CN1CCCC[C@H]1c1c(O)cc(O)c2c(=O)cc(-c3ccccc3)oc12
5100 nM | CN1CCCCC1c1c(O)cc(O)c2c(=O)cc(-c3ccccc3)oc12 (racemic)
> 10000 nM | COc1cc(O)c(C2CCCCN2)c2oc(-c3ccccc3)cc(=O)c12 (stereo unspecified)
2600 nM | CN1CCC[C@@H]1c1c(O)cc(O)c2c(=O)cc(-c3ccccc3)oc12
360 nM | CN1CC[C@H](c2c(O)cc(O)c3c(=O)cc(-c4ccccc4Cl)oc23)[C@H](O)C1 (single isomer, unassigned) [ALVOCIDIB]
4100 nM | CCCCC[C@@H](NC)c1c(O)cc(O)c2c(=O)cc(-c3ccccc3)oc12

biological target: Dual specificity protein kinase CLK1 (Mus musculus, UniProt P22518); test: Inhibition of GST-tagged mouse recombinant CLK1 expressed in Escherichia coli using GRSRSRSRSRSR as substrate
Sequence (P22518 whole entry): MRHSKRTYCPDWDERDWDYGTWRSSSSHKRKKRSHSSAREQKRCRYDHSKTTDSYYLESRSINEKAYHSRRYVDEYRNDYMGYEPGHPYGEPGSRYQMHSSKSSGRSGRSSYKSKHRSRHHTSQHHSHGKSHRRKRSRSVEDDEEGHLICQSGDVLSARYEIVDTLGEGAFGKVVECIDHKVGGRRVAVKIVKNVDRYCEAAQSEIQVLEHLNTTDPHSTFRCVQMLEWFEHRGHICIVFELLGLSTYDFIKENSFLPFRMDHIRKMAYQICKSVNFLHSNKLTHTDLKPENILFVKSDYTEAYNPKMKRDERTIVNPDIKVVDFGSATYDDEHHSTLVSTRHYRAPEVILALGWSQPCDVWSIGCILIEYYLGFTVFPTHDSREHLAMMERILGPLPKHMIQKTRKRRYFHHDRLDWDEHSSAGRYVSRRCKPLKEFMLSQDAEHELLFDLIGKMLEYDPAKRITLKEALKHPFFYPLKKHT

SMILES | IC50
CN1CCCC1c1c(O)cc(O)c2c(=O)cc(-c3ccccc3)oc12 (racemic) | 1600 nM
CN1CCCC[C@@H]1c1c(O)cc(O)c2c(=O)cc(-c3ccccc3)oc12 | > 10000 nM
CCCCCC(NC)c1c(O)cc(O)c2c(=O)cc(-c3ccccc3)oc12 (racemic) | > 10000 nM
CCCCC[C@H](NC)c1c(O)cc(O)c2c(=O)cc(-c3ccccc3)oc12 | > 10000 nM
O=c1cc(-c2ccccc2)oc2c(C3CCCCN3)c(O)cc(O)c12 (racemic) | > 10000 nM
O=c1cc(-c2ccccc2)oc2c(C3CCCN3)c(O)cc(O)c12 (racemic) | > 10000 nM
COc1cc(O)c(C2CCCCN2C)c2oc(-c3ccccc3)cc(=O)c12 (stereo unspecified) [BUCHENAVIANINE] | > 10000 nM

The remaining lines, values ahead:

IC50 | SMILES
670 nM | CN1CCC[C@H]1c1c(O)cc(O)c2c(=O)cc(-c3ccccc3)oc12
2100 nM | CN1CCCC[C@H]1c1c(O)cc(O)c2c(=O)cc(-c3ccccc3)oc12
8500 nM | CN1CCCCC1c1c(O)cc(O)c2c(=O)cc(-c3ccccc3)oc12 (racemic)
> 10000 nM | COc1cc(O)c(C2CCCCN2)c2oc(-c3ccccc3)cc(=O)c12 (stereo unspecified)
7400 nM | CN1CCC[C@@H]1c1c(O)cc(O)c2c(=O)cc(-c3ccccc3)oc12
> 10000 nM | CCCCC[C@@H](NC)c1c(O)cc(O)c2c(=O)cc(-c3ccccc3)oc12

biological target: Dual specificity tyrosine-phosphorylation-regulated kinase 1A (Rattus norvegicus, UniProt Q63470); test: Inhibition of GST-tagged rat recombinant DYRK1A expressed in Escherichia coli using KKISGRLSPIMTEQ as substrate

SMILES | IC50
CN1CCCC1c1c(O)cc(O)c2c(=O)cc(-c3ccccc3)oc12 (racemic) | > 10000 nM
CN1CCCC[C@@H]1c1c(O)cc(O)c2c(=O)cc(-c3ccccc3)oc12 | > 10000 nM
CCCCCC(NC)c1c(O)cc(O)c2c(=O)cc(-c3ccccc3)oc12 (racemic) | > 10000 nM
CCCCC[C@H](NC)c1c(O)cc(O)c2c(=O)cc(-c3ccccc3)oc12 | > 10000 nM
O=c1cc(-c2ccccc2)oc2c(C3CCCCN3)c(O)cc(O)c12 (racemic) | > 10000 nM
O=c1cc(-c2ccccc2)oc2c(C3CCCN3)c(O)cc(O)c12 (racemic) | > 10000 nM
COc1cc(O)c(C2CCCCN2C)c2oc(-c3ccccc3)cc(=O)c12 (stereo unspecified) [BUCHENAVIANINE] | > 10000 nM

The remaining lines, values ahead:

IC50 | SMILES
> 10000 nM | CN1CCC[C@H]1c1c(O)cc(O)c2c(=O)cc(-c3ccccc3)oc12
> 10000 nM | CN1CCCC[C@H]1c1c(O)cc(O)c2c(=O)cc(-c3ccccc3)oc12
> 10000 nM | CN1CCCCC1c1c(O)cc(O)c2c(=O)cc(-c3ccccc3)oc12 (racemic)
> 10000 nM | COc1cc(O)c(C2CCCCN2)c2oc(-c3ccccc3)cc(=O)c12 (stereo unspecified)
> 10000 nM | CN1CCC[C@@H]1c1c(O)cc(O)c2c(=O)cc(-c3ccccc3)oc12
> 10000 nM | CCCCC[C@@H](NC)c1c(O)cc(O)c2c(=O)cc(-c3ccccc3)oc12

system: not listed separately; test: Inhibition of starfish oocyte CDK1/cyclin B using [gamma 33P]ATP after 30 mins by scintillation counting; design: species or system Asteroidea
In short: as §1, with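 “BSA. Substrate histone H1 25 μg with 15 μM [γ-33P]ATP, 30 min at 30 °C.” for “BSA.”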

SMILES | IC50
CN1CCCC1c1c(O)cc(O)c2c(=O)cc(-c3ccccc3)oc12 (racemic) | 50 nM
CN1CCCC[C@@H]1c1c(O)cc(O)c2c(=O)cc(-c3ccccc3)oc12 | 1100 nM
CCCCCC(NC)c1c(O)cc(O)c2c(=O)cc(-c3ccccc3)oc12 (racemic) | 1100 nM
CN1CCCC[C@H]1c1c(O)cc(O)c2c(=O)cc(-c3ccccc3)oc12 | 30 nM
CN1CCCCC1c1c(O)cc(O)c2c(=O)cc(-c3ccccc3)oc12 (racemic) | 90 nM
CCCCC[C@H](NC)c1c(O)cc(O)c2c(=O)cc(-c3ccccc3)oc12 | 5400 nM
O=c1cc(-c2ccccc2)oc2c(C3CCCCN3)c(O)cc(O)c12 (racemic) | 5000 nM
COc1cc(O)c(C2CCCCN2)c2oc(-c3ccccc3)cc(=O)c12 (stereo unspecified) | > 10000 nM
CN1CCC[C@@H]1c1c(O)cc(O)c2c(=O)cc(-c3ccccc3)oc12 | 390 nM
CN1CC[C@H](c2c(O)cc(O)c3c(=O)cc(-c4ccccc4Cl)oc23)[C@H](O)C1 (single isomer, unassigned) [ALVOCIDIB] | 90 nM
CCCCC[C@@H](NC)c1c(O)cc(O)c2c(=O)cc(-c3ccccc3)oc12 | 520 nM
O=c1cc(-c2ccccc2)oc2c(C3CCCN3)c(O)cc(O)c12 (racemic) | 1600 nM
COc1cc(O)c(C2CCCCN2C)c2oc(-c3ccccc3)cc(=O)c12 (stereo unspecified) [BUCHENAVIANINE] | > 10000 nM

From ChEMBL document CHEMBL2029219, “Synthesis, biological evaluation, and molecular modeling of natural and unnatural flavonoidal alkaloids, inhibitors of kinases” (J Med Chem, 2012)
